Screens (PubChem)
A selection: hits, their analogues and other compounds. The true share with any hit is near 12%.
L major viab – inhibitors of Leishmania major promastigote growth | actives 9% (n = 200,000) | inhibition, % at 10 µM | Leishmania major promastigotes, resazurin fluorescence viability; in the data active means inhibition above about 50%;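 further: promastigotes grown with compound for 44 hours at 28 °C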
RAM inhibit – yeast RAM network inhibition; S. cerevisiae dse1pr::URA3 reporter, 5-FOA growth OD615, 2 d; analog-sensitive cbk1-as2 kinase mutant strain; inhibition, % at 50 µM; actives 1.8% (n = 190,000);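 active means inhibition above a set limit, 3 SD over mean compound inhibition, cut at about 8.4% in these data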;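 further: 0% = DMSO-only wells with no growth and 100% = 10 µM 1-NA-PP1 full growth; inhibition rescues growth on 5-FOA so higher OD means more RAM inhibition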
ABCB1 inh – blocks JC-1 efflux by human ABCB1 transporter; CCRF-Adr cells, flow cytometry; actives 0.067% (n = 190,000); inhibition, % at 6.6 µM; AID 1326; in the data active means inhibition above about 40%;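 further: 0% = vehicle and 100% = reference inhibitor; higher value means more JC-1 retained so stronger ABCB1 efflux block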
Target sequence (P08183 whole entry, looked up): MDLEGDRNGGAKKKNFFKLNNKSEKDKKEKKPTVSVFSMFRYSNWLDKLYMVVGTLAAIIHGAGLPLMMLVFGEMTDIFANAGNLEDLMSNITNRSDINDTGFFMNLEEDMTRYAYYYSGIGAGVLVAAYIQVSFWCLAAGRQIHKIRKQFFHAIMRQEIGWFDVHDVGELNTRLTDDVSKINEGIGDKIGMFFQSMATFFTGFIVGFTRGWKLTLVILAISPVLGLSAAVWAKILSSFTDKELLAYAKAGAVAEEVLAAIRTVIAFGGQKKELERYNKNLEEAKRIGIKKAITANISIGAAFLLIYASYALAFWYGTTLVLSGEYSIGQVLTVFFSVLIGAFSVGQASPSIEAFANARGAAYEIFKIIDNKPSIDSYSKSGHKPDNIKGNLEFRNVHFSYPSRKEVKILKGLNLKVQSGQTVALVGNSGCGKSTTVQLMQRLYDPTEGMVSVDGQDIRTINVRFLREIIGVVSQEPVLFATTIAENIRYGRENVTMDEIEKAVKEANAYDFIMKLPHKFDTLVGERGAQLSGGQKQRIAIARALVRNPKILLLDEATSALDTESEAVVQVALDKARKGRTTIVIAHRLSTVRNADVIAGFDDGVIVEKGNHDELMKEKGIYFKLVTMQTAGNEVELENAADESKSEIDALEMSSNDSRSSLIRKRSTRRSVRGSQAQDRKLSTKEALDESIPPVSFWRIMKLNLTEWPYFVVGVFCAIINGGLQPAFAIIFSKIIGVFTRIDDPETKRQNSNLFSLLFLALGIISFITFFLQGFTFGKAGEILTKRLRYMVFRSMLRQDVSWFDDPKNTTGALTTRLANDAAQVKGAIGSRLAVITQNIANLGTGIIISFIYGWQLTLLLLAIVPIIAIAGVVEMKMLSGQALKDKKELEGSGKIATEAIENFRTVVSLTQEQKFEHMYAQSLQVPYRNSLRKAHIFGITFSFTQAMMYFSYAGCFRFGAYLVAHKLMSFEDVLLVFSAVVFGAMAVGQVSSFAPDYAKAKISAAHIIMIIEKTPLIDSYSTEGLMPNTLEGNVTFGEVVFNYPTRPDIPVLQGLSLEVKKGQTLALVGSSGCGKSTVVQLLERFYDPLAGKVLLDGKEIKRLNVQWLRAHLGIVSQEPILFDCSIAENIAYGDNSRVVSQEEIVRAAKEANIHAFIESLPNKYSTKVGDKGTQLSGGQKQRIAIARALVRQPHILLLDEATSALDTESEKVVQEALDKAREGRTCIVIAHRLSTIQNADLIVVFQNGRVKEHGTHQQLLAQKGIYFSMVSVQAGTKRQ
ABCG2 inh – human ABCG2 inhibition, ABCB1 as counter-screen; Q9UNQ0; IgMXP3 cells, JC-1 efflux, flow cytometry; inhibition, % at 6.6 µM; actives 0.1% (n = 190,000); AID 1325;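 active means inhibition above 80%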;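 further: 0% = DMSO and 100% = nicardipine control wells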
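Test system: ABCG2 IgMXP3 and barcoded ABCB1 CCRF-Adr cell mix; Schedule: cells with compound and JC-1, 10 min at 25 °C, rotating, no wash; Technique: flow cytometry of retained JC-1 fluorescence; Measure: % inhibition of efflux relative to nicardipine and DMSO; Controls: nicardipine high and DMSO low controls.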
WT yeast gro inh – growth inhibition of WT yeast, mitochondrial fusion screen | mitochondrial fusion phenotypic screen, WT strain | inhibition, % at 10 µM | actives 2.1% (n = 190,000); in the data active means inhibition above about 58%; tested in S. cerevisiae
An asterisk follows results filed as active; / = no result given.

SMILES	L major viab	RAM inhibit	ABCB1 inh	ABCG2 inh	WT yeast gro inh
O=C(NC(Cc1ccccc1)C(=O)O)c1ccc(S(=O)(=O)N2CCCC2)cc1 (stereo not drawn)	72*	1	1	3	-5
O=C1CC(c2cccc([N+](=O)[O-])c2)c2c(ccc3ccccc23)N1 (stereo not drawn)	100*	0	1	4	-18
C#CCONC(=O)c1cc(OCC(F)(F)F)ccc1OCC(F)(F)F	-5	2	1	6	13
O=C(O)c1ccc(NCCC2=CCCCC2)c([N+](=O)[O-])c1	-11	3	0	6	22
Cc1ccc(-c2c(C#N)c(N)nc3c2CCCCC3)cc1	-1	3	0	1	4
CCc1cccc(CC)c1NC(=O)COn1nnc2ccc(C(F)(F)F)cc21	-2	2	-1	-3	-5
Cc1ccc(S(=O)(=O)Nc2cnn(-c3ccccc3)c(=O)c2Cl)cc1	-4	0	0	-1	-4
COc1ccccc1-c1cc(C(F)(F)F)nc(NCc2cccs2)n1	22	10*	7	7	65*
COc1ccc(NC(=O)Nc2ccc(Cc3ccncc3)cc2)cc1OC	96*	2	2	23	-16
Cc1ccc(NC(=O)COC(=O)C2CC(=O)N(Cc3ccccc3)C2)cc1F (stereo not drawn)	-1	3	0	5	-8
COc1ccc(C)cc1S(=O)(=O)N(CC(=O)Nc1cccc([N+](=O)[O-])c1)c1ccc(C)c(C)c1	50*	3	2	2	-3
Nc1nc2n(n1)C(c1cccc(Br)c1)CC(c1ccc(F)cc1)N2 (stereo not drawn)	93*	-1	0	2	-5
C=CCN1CC(c2nc3ccccc3n2Cc2cccc3ccccc23)CC1=O (stereo not drawn)	87*	0	0	-1	-6
O=C(CNC(=O)c1ccccc1F)N/N=C/c1cc(Br)ccc1OC(=O)/C=C/c1ccco1	87*	5	3	2	15
O=C(CC1c2ccccc2Oc2ccccc21)Nc1ccccc1C(F)(F)F	-3	3	0	1	9
O=C(CC1C(=O)NCCN1Cc1ccccc1C(F)(F)F)NCCc1ccccn1 (stereo not drawn)	-5	1	-2	-3	8
Clc1ccc(CNc2ccc3nnc(-c4ccccc4)n3n2)cc1	-3	2	0	8	7
CCCOC(=O)CSc1nc(N)c(C#N)c(-c2ccco2)c1C#N	-6	9.3*	1	5	-10
Cc1ccc(N(CC(O)Cn2c3ccccc3c3ccccc32)S(C)(=O)=O)c(C)c1 (stereo not drawn)	-3	6	-1	12	67*
S=C(NCc1ccco1)Nc1ccc(Cl)c(Cl)c1	17	0	1	6	-2
Cc1ccc(NC(=S)N/N=C/c2c(C)[nH]c3ccccc23)cc1	45	8	0	3	96*
COc1ccc(OCCn2c(=N)n(CCO)c3ccccc32)cc1	-1	2	1	4	/
CC(C)(C)c1ccc(S(=O)(=O)N(CCCN2CCOCC2)Cc2cccs2)cc1	95*	-1	12	5	18
Cc1ccc(S(=O)(=O)CC(C)N2CCN(C3CCCCC3)CC2)cc1 (stereo not drawn)	90*	1	0	2	17
Cc1cc(=O)n2[nH]c(-c3ccccc3)cc2n1	0	1	0	1	12
SMILES	L major viab	RAM inhibit	ABCB1 inh	ABCG2 inh	WT yeast gro inh
Cc1ccc(CN2CCN(/N=C/c3cccs3)CC2)cc1	-3	1	2	5	19
COc1ccccc1-n1cnnc1SCC(=O)c1c[nH]c2ccccc12	1	2	0	6	-12
Cc1ccc(N2CCN(c3ccc(C)cc3)C2c2ccncc2)cc1	92*	1	0	0	-15
CC(=O)c1ccc(NC(=S)NCCc2ccccn2)cc1	71*	0	0	17	-17
COc1ccc(NS(=O)(=O)c2ccc(N3CCCC3)c(NC(=S)Nc3cccc(C)c3C)c2)cc1	58*	5	0	-8	-12
Cc1ccc(-n2cc(CN3CCN(Cc4nccn4C)CC3)c(-c3ccc(F)cc3)n2)cc1	16	-1	1	0	26
CCOC(=O)c1sc(NC(=O)c2sccc2C)cc1C	69*	4	1	6	27
O=c1cc2c(nn1Cc1c(Cl)cccc1Cl)-c1ccccc1CC2	49	8	0	0	-4
CC12CC3(C)CC(C)(C1)CC(C(=O)NC(=S)NC(C)(C)C)(C2)C3	19	5	0	1	70*
O=C(CN(C1CC1)S(=O)(=O)c1ccc(S(=O)(=O)NC2CCCCC2)cc1)Nc1ccccc1	100*	2	1	5	15
COc1ccc(OC)c(NC(=O)c2nc(-c3ccccc3)oc2C)c1	-1	4	0	8	3
Cc1ccc(C)c(NS(=O)(=O)c2c(C)ccc3nsnc23)c1	24	2	1	7	6
COc1ccc(-c2c(C(C)=O)c(C)nc3sc4c(=O)[nH]nnc4c23)cc1	59*	1	0	22	-9
COc1cccc(/C=C/C(=C2\C(=O)N(c3ccccc3)N=C2C)c2ccc(Br)cc2)c1OC	99*	/	/	/	/
O=C(c1ccccc1)C(C(=O)N1CCc2ccccc2C1)n1ccccc1=O (stereo not drawn)	73*	1	/	5	-26
O=C(Cn1cccc1C(=O)c1ccccc1)NCc1ccc2c(c1)OCO2	2	4	1	3	/
O=C(Nc1cccn(Cc2c(F)cccc2Cl)c1=O)NC1CCCCC1	80*	5	0	0	18
CC1CCCN(C(=O)CSc2nnc(-c3cccnc3)n2C2CCCCC2)C1 (stereo not drawn)	-11	0	1	2	65*
O=C(COc1ccc([N+](=O)[O-])cc1)Nc1ccccc1N1CCCC1	1	3	1	7	13
Cc1ccc2cc(CN(CC3CCCO3)C(=S)Nc3ccccc3)c(=O)[nH]c2c1C (stereo not drawn)	67*	1	1	-2	22
CC(C)c1ccc(OCC(=O)N(Cc2ccccc2)c2ccccn2)cc1	-2	1	1	6	11
CN=C1SC(CC(=O)Nc2ccc(F)cc2F)C(=O)N1/N=C/c1ccc(OC(F)F)c(OC)c1 (stereo not drawn)	14	0	1	6	-8
COc1ccccc1NS(=O)(=O)c1cc(NC(=S)Nc2cc(C)cc(C)c2)ccc1Cl	41	3	-1	-8	18
Cc1c(Cl)cccc1NC(CC(=O)c1ccccc1)C(=O)OCC(=O)c1cccs1 (stereo not drawn)	0	3	0	5	3
COc1cc(OC)cc(-c2nnc(SCc3c(F)cccc3Cl)o2)c1	3	8.9*	1	11	38
CC(=O)C(Cc1ccccc1)NC(=O)CN1CCN(Cc2ccccc2)CC1 (stereo not drawn)	65*	-1	0	1	11
